Measurements reported in ChEMBL document CHEMBL5653631, “A Potent and Selective ULK1 Inhibitor Suppresses Autophagy and Sensitizes Cancer Cells to Nutrient Stress” (iScience, 2018).

Assays:
[1] = target: T1, G protein-coupled receptor kinase 3 (Homo sapiens) (UniProt P35626); assay: Inhibition of human recombinant BARK2 at 40 nM in presence of ATP by radiometric assay relative to control
T1 sequence (whole entry): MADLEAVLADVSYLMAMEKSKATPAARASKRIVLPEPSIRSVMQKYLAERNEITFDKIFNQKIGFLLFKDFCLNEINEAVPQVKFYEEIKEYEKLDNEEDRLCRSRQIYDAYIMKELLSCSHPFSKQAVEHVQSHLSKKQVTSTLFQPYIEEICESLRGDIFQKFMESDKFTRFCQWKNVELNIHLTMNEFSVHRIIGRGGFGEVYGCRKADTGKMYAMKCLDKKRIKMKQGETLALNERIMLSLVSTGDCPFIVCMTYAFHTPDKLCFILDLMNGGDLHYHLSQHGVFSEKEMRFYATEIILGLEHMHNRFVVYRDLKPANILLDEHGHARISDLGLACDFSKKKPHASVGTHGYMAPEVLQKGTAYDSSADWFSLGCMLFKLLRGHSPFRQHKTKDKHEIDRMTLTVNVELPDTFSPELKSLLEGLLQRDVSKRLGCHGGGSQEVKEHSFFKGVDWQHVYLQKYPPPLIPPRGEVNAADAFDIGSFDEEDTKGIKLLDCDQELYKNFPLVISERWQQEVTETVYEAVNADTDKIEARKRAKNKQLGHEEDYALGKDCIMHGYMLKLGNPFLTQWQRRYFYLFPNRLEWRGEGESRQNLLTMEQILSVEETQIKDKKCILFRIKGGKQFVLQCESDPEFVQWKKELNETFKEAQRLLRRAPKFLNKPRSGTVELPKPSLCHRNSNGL
Procedure, shortened: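 Part of a radiometric in vitro activity panel of 327 recombinant human kinases. Each kinase was tested in duplicate at one inhibitor concentration. Activity remaining was expressed as a percentage of the vehicle control, and percent inhibition was taken as 100 minus that value.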

[2] = target: Mitogen-activated protein kinase kinase kinase kinase 4 (Homo sapiens) (UniProt O95819); assay: Inhibition of human recombinant HGK at 40 nM in presence of ATP by radiometric assay relative to control
[3] = target: Vascular endothelial growth factor receptor 3 (Homo sapiens) (UniProt P35916); assay: Inhibition of human recombinant FLT4 at 40 nM related to control ULK1
[4] = target: Mitogen-activated protein kinase kinase kinase 9 (Homo sapiens) (UniProt P80192); assay: Inhibition of human recombinant MLK1 at 40 nM related to control ULK1
[5] = target: Serine/threonine-protein kinase pim-3 (Homo sapiens) (UniProt Q86V86); assay: Inhibition of human recombinant PIM3 at 40 nM related to control ULK1
[6] = target: Glycogen synthase kinase-3 beta (Homo sapiens) (UniProt P49841); assay: Inhibition of human recombinant GSK3B at 500 nM in presence of ATP by radiometric assay relative to control
[7] = target: T2, Serine/threonine-protein kinase 17A (Homo sapiens) (UniProt Q9UEE5); assay: Inhibition of human recombinant DRAK1 at 500 nM related to control ULK1
T2 sequence (whole entry): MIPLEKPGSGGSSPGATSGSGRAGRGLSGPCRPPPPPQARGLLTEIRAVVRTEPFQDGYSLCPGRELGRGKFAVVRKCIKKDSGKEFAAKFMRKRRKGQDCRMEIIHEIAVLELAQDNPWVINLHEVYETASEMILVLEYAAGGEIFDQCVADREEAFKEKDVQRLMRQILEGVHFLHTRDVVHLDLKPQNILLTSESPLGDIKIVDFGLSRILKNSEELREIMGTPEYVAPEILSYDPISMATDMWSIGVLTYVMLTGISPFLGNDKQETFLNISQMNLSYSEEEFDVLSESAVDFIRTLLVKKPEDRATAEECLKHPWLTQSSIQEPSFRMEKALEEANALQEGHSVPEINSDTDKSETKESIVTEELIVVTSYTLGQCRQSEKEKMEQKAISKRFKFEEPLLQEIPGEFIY

[8] = target: Ephrin type-A receptor 5 (Homo sapiens) (UniProt P54756); assay: Inhibition of human recombinant EphA5 at 500 nM related to control ULK1
[9] = target: Tyrosine-protein kinase HCK (Homo sapiens) (UniProt P08631); assay: Inhibition of human recombinant HCK at 500 nM related to control ULK1
[10] = target: Ribosomal protein S6 kinase alpha-2 (Homo sapiens) (UniProt Q15349); assay: Inhibition of human recombinant RSK3 at 500 nM related to control ULK1
[11] = target: Serine/threonine-protein kinase B-raf (Homo sapiens) (UniProt P15056); assay: Inhibition of human recombinant BRAF at 15 nM related to control ULK1
[12] = target: T3, Inhibitor of nuclear factor kappa-B kinase subunit alpha (Homo sapiens) (UniProt O15111); assay: Inhibition of human recombinant IKKa at 15 nM related to control ULK1
T3 sequence (whole entry): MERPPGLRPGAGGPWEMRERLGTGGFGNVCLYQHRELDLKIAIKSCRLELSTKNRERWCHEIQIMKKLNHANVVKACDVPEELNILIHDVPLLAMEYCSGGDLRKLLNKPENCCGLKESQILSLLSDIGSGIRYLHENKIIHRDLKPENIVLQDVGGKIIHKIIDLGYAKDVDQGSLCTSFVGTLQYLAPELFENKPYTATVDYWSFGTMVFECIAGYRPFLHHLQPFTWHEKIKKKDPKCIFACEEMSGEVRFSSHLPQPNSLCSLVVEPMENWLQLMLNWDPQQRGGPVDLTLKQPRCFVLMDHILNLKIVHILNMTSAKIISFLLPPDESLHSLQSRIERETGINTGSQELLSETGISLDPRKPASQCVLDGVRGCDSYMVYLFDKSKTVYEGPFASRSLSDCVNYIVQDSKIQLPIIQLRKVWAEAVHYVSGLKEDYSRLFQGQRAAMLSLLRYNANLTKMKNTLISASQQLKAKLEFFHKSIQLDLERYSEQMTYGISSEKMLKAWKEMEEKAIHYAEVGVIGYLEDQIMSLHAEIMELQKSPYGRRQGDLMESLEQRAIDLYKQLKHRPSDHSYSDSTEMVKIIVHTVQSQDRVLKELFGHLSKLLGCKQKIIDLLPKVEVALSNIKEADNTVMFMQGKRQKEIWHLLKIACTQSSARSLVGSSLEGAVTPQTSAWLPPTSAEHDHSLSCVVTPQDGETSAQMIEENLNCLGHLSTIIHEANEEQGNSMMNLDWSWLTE

[13] = target: Protein kinase C theta type (Homo sapiens) (UniProt Q04759); assay: Inhibition of human recombinant PKCt at 15 nM related to control ULK1
[14] = target: Serine/threonine-protein kinase 25 (Homo sapiens) (UniProt O00506); assay: Inhibition of human recombinant YSK1 at 15 nM related to control ULK1
[15] = target: Activin receptor type-2A (Homo sapiens) (UniProt P27037); assay: Inhibition of human recombinant ACTR2 at 15 nM in presence of ATP by radiometric assay relative to control

Compound: O=C(N[C@@H](C1CC1)C(F)(F)F)c1cc(-c2cnn3cc(-c4ccc(F)cc4)cnc23)cs1
- inhibition [1]: 7%
- inhibition [2]: 0%
- fold change (FC) [3]: 0.26
- fold change (FC) [4]: 0.1
- fold change (FC) [5]: 0

Compound: CNC(=O)c1ccccc1Oc1nc(Nc2cc(OC)c(OC)c(OC)c2)ncc1Br
- inhibition [6]: 0%
- fold change (FC) [7]: 0
- fold change (FC) [8]: 0.26
- fold change (FC) [9]: 0.23
- fold change (FC) [10]: 0.66

Compound: CC(C)[C@H](NC(=O)c1cc(-c2cnn3cc(-c4ccc(OCCN5CCCCC5)cc4)cnc23)cs1)C(F)(F)F
- fold change (FC) [11]: 0.13
- fold change (FC) [12]: 0.01
- fold change (FC) [13]: 0
- fold change (FC) [14]: 0
- inhibition [15]: 4%
